In ChEMBL document CHEMBL1152541, “Staurosporine tethered peptide ligands that target cAMP-dependent protein kinase (PKA): optimization and selectivity profiling” (Bioorg Med Chem, 2009):
*1 amine or outer side, *2 acyl side, *3 side chain or, on linkers, in order; H or OH if unused. Where a SMILES comes first, the peptide text is derived from it. Bridges are numbered along the chain shown (N, C = ends). [ ]: non-standard residue; d: D form. The star is where a group is joined. Staurosporine = CO[C@@H]1[C@H](N(C)*)C[C@H]2O[C@]1(C)n1c3ccccc3c3c4c(c5c6ccccc6n2c5c31)C(=O)NC4; Suc = O=C(CCC(=O)[*:2])[*:1]; Dap = NC[C@H](N)C(=O)O; βAla = NCCC(=O)O

Legend:
[1] = molecular target: MAP kinase-activated protein kinase 2 (Homo sapiens) (UniProt P49137); test: Binding affinity to human MAPKAPK2 at 500 nM by cell-based competition binding assay relative to control in presence of DTT
Method in brief: (§1)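 Competition binding screen (Ambit) across a panel of 90 kinases, scoring test ligand displacement of each kinase's binding relative to control. The screen ran under reducing conditions with 7.5 mM DTT.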

[2] = molecular target: Serine/threonine-protein kinase PAK 4 (Homo sapiens) (UniProt O96013); test: Binding affinity to human PAK4 at 500 nM by cell-based competition binding assay relative to control in presence of DTT
[3] = molecular target: Fibroblast growth factor receptor 3 (Homo sapiens) (UniProt P22607); test: Binding affinity to human FGFR3 at 200 nM by cell-based competition binding assay relative to control in presence of DTT
Method in brief: (§2)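 Commercial (Ambit) competitive kinase-binding panel of 90 kinases measured the binding profile. Run under reducing conditions of 7.5 mM DTT. Binding is expressed relative to control.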

[4] = molecular target: Serine/threonine-protein kinase 32C (Homo sapiens) (UniProt Q86UX6); test: Binding affinity to human YANK3 at 200 nM by cell-based competition binding assay relative to control in presence of DTT
[5] = molecular target: Ribosomal protein S6 kinase alpha-3 (Homo sapiens) (UniProt P51812); test: Binding affinity to human RPS6KA3 kinase domain 1 at 200 nM by cell-based competition binding assay relative to control in presence of DTT
[6] = molecular target: Fibroblast growth factor receptor 2 (Homo sapiens) (UniProt P21802); test: Binding affinity to human FGFR2 at 50 nM by cell-based competition binding assay relative to control in presence of DTT; method in brief: as §2
[7] = molecular target: Mitogen-activated protein kinase 14 (Homo sapiens) (UniProt Q16539); test: Binding affinity to human p38alpha at 50 nM by cell-based competition binding assay relative to control in presence of DTT
[8] = molecular target: Serine/threonine-protein kinase B-raf (Homo sapiens) (UniProt P15056); test: Binding affinity to human BRAF at 50 nM by cell-based competition binding assay relative to control in presence of DTT
Method in brief: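 Kinase binding profiling ran on a commercial (Ambit) competitive binding screen against a panel of 90 kinases. The screen used reducing conditions with 7.5 mM DTT. To withstand the DTT, the bivalent ligand was tested as its amide isostere, with the disulfide replaced. A staurosporine derivative carrying a 3 β-alanine linker was run as the reference compound.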

[9] = molecular target: Platelet-derived growth factor receptor alpha (Homo sapiens) (UniProt P16234); test: Binding affinity to human PDGFRalpha at 50 nM by cell-based competition binding assay relative to control in presence of DTT
[10] = molecular target: High affinity nerve growth factor receptor (Homo sapiens) (UniProt P04629); test: Binding affinity to human TRKA at 50 nM by cell-based competition binding assay relative to control in presence of DTT
[11] = molecular target: Hepatocyte growth factor receptor (Homo sapiens) (UniProt P08581); test: Binding affinity to human MET at 50 nM by cell-based competition binding assay relative to control in presence of DTT
[12] = molecular target: T1, Serine/threonine-protein kinase Chk1 (Homo sapiens) (UniProt O14757); test: Binding affinity to human CHEK1 at 50 nM by cell-based competition binding assay relative to control in presence of DTT; method in brief: as §2
T1 sequence (whole entry): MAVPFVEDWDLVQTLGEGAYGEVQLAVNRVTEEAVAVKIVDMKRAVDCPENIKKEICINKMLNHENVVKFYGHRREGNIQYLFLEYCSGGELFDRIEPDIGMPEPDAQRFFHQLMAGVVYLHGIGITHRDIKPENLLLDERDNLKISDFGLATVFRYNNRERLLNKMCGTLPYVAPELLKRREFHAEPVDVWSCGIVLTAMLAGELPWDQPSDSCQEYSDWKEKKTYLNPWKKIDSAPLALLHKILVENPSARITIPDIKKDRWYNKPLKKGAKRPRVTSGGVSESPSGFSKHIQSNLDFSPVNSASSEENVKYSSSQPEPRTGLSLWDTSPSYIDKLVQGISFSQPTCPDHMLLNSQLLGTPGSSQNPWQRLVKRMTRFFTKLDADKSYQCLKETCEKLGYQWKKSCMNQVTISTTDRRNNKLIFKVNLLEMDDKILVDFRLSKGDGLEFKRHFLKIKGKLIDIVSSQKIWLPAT

[13] = molecular target: T2, Tyrosine-protein kinase JAK3 (Homo sapiens) (UniProt P52333); test: Binding affinity to human JAK3 kinase domain 2 at 50 nM by cell-based competition binding assay relative to control in presence of DTT; method in brief: as §1
T2 sequence (whole entry): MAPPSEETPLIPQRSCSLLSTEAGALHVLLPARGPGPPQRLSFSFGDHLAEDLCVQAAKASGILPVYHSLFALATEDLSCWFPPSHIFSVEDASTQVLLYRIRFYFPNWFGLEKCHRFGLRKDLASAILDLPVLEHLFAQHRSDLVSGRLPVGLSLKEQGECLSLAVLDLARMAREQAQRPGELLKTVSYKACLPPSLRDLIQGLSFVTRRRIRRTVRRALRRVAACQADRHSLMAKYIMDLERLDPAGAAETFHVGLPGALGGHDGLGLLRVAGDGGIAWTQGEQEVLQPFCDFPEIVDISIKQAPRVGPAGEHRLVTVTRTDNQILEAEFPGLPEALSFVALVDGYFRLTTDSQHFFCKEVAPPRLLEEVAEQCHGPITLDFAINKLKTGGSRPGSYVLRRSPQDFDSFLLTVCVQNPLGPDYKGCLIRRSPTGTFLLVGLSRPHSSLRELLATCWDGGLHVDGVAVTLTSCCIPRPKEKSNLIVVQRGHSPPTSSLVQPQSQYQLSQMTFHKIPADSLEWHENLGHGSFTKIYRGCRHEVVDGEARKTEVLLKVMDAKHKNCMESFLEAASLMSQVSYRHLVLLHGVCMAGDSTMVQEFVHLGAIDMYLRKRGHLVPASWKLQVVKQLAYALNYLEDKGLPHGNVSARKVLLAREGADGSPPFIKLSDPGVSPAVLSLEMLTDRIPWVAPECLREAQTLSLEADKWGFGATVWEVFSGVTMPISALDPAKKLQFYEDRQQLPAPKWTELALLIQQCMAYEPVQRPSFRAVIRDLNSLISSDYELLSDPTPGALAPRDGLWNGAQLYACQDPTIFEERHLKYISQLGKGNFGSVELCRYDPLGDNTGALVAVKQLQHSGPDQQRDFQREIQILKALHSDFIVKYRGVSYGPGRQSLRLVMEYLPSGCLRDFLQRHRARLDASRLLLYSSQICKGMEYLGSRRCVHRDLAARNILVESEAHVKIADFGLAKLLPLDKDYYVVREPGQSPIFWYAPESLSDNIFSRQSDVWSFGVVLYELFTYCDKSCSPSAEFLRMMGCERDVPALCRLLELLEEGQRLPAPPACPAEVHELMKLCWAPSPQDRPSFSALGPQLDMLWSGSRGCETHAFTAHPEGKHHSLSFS

[14] = molecular target: Phosphatidylinositol 4,5-bisphosphate 3-kinase catalytic subunit gamma isoform (Homo sapiens) (UniProt P48736); test: Binding affinity to human PIK3Cgamma at 50 nM by cell-based competition binding assay relative to control in presence of DTT

Chain of High affinity nerve growth factor receptor (Homo sapiens) (P04629 33-796 limits assumed): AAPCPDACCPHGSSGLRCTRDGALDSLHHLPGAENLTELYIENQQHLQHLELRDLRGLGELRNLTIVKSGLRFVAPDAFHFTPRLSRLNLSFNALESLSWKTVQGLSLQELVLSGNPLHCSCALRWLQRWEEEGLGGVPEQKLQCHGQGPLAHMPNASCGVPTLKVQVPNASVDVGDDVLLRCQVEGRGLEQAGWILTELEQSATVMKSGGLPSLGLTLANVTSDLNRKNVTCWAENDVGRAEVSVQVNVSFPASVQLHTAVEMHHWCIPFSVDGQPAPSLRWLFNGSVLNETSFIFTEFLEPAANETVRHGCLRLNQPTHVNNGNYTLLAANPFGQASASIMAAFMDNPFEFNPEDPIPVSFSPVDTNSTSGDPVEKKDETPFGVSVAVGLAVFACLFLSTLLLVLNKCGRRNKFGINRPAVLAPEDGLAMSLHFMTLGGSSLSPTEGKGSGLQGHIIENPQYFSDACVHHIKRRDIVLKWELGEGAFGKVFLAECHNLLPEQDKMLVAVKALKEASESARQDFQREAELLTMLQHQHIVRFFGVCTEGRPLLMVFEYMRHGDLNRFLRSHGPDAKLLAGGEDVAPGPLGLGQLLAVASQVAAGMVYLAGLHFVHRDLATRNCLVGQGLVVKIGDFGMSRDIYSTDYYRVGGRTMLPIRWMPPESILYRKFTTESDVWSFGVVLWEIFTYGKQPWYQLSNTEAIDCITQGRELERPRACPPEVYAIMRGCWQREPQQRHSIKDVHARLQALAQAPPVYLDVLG
Chain of MAP kinase-activated protein kinase 2 (Homo sapiens) (P49137 whole entry, looked up): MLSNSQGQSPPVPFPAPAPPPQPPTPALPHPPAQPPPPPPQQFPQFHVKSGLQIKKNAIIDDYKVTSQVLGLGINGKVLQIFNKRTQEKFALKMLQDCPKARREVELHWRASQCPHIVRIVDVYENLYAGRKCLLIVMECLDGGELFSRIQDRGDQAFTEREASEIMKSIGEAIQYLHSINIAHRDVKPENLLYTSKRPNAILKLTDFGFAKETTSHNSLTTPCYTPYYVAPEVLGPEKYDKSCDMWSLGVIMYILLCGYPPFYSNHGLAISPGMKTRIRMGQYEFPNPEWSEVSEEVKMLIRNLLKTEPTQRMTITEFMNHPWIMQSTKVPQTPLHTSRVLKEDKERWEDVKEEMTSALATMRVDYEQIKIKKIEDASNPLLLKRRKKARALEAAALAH
Chain of Serine/threonine-protein kinase PAK 4 (Homo sapiens) (O96013 whole entry, looked up): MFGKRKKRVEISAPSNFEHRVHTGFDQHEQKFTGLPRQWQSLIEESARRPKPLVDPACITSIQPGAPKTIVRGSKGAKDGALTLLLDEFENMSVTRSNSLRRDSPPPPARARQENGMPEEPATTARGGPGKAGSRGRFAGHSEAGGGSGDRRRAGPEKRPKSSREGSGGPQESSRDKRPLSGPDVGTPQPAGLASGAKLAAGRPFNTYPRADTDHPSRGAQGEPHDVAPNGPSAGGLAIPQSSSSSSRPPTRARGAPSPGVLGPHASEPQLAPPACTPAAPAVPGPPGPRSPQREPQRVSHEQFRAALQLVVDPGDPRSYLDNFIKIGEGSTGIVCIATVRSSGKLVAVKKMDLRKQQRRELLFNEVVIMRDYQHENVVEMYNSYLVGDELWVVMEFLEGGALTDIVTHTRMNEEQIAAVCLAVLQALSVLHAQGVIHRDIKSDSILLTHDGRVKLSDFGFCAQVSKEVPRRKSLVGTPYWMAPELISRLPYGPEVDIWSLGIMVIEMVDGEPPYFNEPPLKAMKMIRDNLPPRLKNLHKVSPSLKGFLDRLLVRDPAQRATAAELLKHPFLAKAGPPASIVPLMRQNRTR
Chain of Fibroblast growth factor receptor 3 (Homo sapiens) (P22607 23-806 limits assumed): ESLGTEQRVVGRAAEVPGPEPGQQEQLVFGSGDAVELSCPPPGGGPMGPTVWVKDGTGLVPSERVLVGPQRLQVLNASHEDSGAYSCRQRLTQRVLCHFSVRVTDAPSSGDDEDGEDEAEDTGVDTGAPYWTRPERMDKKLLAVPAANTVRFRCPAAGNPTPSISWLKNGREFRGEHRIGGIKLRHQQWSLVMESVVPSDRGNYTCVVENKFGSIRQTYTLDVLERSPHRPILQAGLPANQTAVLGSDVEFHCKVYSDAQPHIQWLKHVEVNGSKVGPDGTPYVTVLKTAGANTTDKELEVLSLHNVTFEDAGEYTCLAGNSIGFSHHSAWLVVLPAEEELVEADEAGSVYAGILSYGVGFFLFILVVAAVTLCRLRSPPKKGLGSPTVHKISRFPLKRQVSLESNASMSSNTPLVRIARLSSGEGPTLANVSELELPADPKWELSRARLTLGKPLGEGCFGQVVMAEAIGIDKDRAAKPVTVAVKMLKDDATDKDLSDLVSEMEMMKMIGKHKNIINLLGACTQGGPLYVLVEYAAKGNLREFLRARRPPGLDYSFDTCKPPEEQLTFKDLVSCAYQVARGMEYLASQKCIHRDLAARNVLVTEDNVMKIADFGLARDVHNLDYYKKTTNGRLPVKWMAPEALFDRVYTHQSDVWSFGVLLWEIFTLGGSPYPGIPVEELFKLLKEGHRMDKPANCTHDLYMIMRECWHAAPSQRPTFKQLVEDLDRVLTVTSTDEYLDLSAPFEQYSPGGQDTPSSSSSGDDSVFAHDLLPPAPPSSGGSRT
Chain of Hepatocyte growth factor receptor (Homo sapiens) (P08581 whole entry): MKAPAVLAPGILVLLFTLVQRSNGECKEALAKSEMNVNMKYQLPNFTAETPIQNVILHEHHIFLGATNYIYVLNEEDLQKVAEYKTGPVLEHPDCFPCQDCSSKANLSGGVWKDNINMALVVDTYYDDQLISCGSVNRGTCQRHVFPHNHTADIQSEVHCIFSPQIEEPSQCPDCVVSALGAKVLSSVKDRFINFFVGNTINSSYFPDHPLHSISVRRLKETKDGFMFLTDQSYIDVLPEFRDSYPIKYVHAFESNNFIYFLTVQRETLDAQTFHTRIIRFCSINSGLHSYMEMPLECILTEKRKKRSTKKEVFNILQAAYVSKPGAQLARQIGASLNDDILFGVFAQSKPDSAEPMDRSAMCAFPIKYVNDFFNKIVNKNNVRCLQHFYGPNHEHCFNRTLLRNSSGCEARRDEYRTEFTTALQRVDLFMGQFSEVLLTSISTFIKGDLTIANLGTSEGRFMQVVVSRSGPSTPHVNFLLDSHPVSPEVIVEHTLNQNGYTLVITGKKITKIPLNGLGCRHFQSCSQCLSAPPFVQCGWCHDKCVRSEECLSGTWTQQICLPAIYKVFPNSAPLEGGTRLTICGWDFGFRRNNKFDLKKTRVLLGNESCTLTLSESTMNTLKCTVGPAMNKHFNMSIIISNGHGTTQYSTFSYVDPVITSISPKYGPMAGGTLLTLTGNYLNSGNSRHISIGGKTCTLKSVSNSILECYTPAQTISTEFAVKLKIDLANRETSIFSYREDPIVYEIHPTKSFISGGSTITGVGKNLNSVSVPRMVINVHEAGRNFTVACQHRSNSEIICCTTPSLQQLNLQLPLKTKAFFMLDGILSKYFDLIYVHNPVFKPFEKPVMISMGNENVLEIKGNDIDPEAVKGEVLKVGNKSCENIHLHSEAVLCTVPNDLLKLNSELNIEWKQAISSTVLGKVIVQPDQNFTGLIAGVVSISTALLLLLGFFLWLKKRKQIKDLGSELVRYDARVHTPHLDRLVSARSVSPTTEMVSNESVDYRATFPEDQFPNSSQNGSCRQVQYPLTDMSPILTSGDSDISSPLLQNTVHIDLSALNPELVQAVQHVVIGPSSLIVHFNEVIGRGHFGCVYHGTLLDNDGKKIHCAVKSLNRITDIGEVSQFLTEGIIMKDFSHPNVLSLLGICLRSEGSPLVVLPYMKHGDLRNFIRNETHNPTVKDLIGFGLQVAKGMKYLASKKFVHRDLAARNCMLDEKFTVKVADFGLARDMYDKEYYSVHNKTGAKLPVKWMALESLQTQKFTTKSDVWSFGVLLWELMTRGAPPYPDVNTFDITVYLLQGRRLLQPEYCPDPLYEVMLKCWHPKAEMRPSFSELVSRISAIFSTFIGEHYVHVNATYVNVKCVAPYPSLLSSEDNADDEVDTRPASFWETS
Chain of Ribosomal protein S6 kinase alpha-3 (Homo sapiens) (P51812 whole entry, the tested form may be a part): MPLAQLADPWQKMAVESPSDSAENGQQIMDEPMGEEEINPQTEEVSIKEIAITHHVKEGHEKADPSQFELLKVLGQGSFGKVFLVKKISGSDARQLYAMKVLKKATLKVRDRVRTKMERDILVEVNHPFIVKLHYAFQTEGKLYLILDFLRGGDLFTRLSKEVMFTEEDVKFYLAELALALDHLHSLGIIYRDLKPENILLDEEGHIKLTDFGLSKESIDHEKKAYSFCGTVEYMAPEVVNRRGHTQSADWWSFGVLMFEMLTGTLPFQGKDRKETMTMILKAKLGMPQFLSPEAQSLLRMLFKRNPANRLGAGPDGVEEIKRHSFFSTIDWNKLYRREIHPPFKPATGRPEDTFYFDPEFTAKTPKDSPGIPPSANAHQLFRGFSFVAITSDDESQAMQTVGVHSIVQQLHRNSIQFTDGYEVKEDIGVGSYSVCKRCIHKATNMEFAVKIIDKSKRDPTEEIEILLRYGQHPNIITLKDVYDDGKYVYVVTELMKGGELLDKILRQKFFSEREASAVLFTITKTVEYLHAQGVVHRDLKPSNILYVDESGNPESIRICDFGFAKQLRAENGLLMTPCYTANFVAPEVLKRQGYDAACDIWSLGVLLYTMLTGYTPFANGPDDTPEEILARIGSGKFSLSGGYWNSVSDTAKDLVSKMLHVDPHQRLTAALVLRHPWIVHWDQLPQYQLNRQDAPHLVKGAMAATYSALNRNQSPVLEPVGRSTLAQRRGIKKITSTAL
Chain of Mitogen-activated protein kinase 14 (Homo sapiens) (Q16539 whole entry): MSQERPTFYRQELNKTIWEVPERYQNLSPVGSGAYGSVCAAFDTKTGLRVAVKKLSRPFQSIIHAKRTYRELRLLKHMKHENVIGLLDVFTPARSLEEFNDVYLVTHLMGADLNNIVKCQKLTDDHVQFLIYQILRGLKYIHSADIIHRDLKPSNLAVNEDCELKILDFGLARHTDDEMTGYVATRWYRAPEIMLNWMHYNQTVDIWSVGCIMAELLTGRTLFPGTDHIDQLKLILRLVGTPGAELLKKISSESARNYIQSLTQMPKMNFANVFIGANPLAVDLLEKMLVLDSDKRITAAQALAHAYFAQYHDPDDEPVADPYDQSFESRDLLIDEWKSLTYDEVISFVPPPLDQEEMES

## CO[C@@H]1[C@H](N(C)C(=O)CCC(=O)NCCC(=O)NCCC(=O)NCCC(N)=O)C[C@H]2O[C@]1(C)n1c3ccccc3c3c4c(c5c6ccccc6n2c5c31)C(=O)NC4
[1]
  Activity: 100%
[2]
  Activity: 34%

## CO[C@@H]1[C@H](N(C)C(=O)CCC(=O)NCCC(=O)NCCC(=O)NCCC(=O)NCCC(=O)NCCC(=O)NCCC(=O)NCCC(=O)N[C@H]2CSSC[C@@H](C(=O)NCC(N)=O)NC(=O)CNC(=O)[C@H](Cc3ccccc3)NC(=O)[C@H](C(C)C)NC(=O)[C@H](CCCNC(=N)N)NC(=O)[C@H](Cc3ccccc3)NC(=O)[C@H](C(C)C)NC2=O)C[C@H]2O[C@]1(C)n1c3ccccc3c3c4c(c5c6ccccc6n2c5c31)C(=O)NC4 ({Staurosporine-Suc-βAla-βAla-βAla-βAla-βAla-βAla-βAla}-CVFRVFGCG-NH2; disulfide 1-8)
[3]
  Activity: 85%
[4]
  Activity: 100%
[5]
  Activity: 100%

## CO[C@@H]1[C@H](N(C)C(=O)CCC(=O)NCCC(=O)NCCC(=O)NCCC(=O)NCCC(=O)NCCC(=O)NCCC(=O)NCCC(=O)N[C@H]2CNC(=O)C[C@@H](C(N)=O)NC(=O)CNC(=O)[C@H](Cc3ccccc3)NC(=O)[C@H](C(C)C)NC(=O)[C@H](CCCNC(=N)N)NC(=O)[C@H](Cc3ccccc3)NC(=O)[C@H](C(C)C)NC2=O)C[C@H]2O[C@]1(C)n1c3ccccc3c3c4c(c5c6ccccc6n2c5c31)C(=O)NC4 ({Staurosporine-Suc-βAla-βAla-βAla-βAla-βAla-βAla-βAla}-[Dap]VFRVFGD-NH2; lactam 1-8)
[6]
  Activity: 86%
[7]
  Activity: 95%
[8]
  Activity: 96%
[9]
  Activity: 100%
[10]
  Activity: 98%
[11]
  Activity: 100%
[12]
  Activity: 91%
[13]
  Activity: 16%
[14]
  Activity: 91%
